In ChEMBL document CHEMBL2311421, “Synthesis, crystal structure and antidiabetic activity of substituted (E)-3-(Benzo [d]thiazol-2-ylamino) phenylprop-2-en-1-one” (Eur J Med Chem, 2013):

Key:
[1] = Inhibition of Swiss mouse liver glucosidase
How it was run: (§1)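 Enzyme source: tissue homogenates of pancreas, liver or small intestine from 12 h-starved 10-week-old male Swiss mice (20 g), made 1:10 w/v in ice-cold 10 mM phosphate buffer with 6 mM NaCl plus protease inhibitors. Spun at 10,000 rpm for 10 min; supernatant diluted to A280 0.4. Assayed as for amylase. IC50 from mean of n = 3.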

[2] = Inhibition of Swiss mouse intestinal glucosidase; how it was run: as §1
[3] = Inhibition of Swiss mouse pancreatic glucosidase; how it was run: as §1
[4] = target: T1, Pancreatic alpha-amylase (Sus scrofa, UniProt P00690); assay: Inhibition of pig pancreatic alpha-amylase by Bernfeld method
T1 sequence (P00690 whole entry): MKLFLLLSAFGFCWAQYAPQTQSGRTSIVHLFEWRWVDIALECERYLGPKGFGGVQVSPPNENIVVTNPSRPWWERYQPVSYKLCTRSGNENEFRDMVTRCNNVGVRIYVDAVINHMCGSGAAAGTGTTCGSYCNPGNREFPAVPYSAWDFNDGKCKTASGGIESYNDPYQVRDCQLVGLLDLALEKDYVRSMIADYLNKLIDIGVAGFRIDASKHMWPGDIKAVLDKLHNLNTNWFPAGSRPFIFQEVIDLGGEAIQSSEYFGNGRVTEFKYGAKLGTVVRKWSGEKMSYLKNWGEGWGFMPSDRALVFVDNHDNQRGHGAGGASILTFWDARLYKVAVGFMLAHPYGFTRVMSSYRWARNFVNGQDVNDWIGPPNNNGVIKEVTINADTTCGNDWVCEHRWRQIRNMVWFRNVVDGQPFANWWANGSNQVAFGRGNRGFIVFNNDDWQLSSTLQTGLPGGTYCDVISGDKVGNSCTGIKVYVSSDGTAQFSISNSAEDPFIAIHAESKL

SMILES | IC50 ([1]; read-out: IC50) [µM] | IC50 ([2]; read-out: IC50) [µM] | IC50 [3] [µM] | IC50 [4] [µM] | IC50 [1] | IC50 [2]
CS/C(=C/C(=O)c1ccc(Br)cc1)Nc1nc2cc(C)c(C)cc2s1 | 16.7 | 25.9 | 24.7 | 16.9 | – | –
CS/C(=C/C(=O)c1ccc(Cl)cc1)Nc1nc2ccccc2s1 | 15 | 44.5 | 32.4 | 20.3 | – | –
CCOc1ccc2nc(N/C(=C\C(=O)c3ccc(Cl)cc3)SC)sc2c1 | 17.4 | 14.7 | 26.5 | 17.9 | – | –
CS/C(=C/C(=O)c1ccc(F)cc1)Nc1nc2ccccc2s1 | 21.7 | 32.1 | 33.6 | 19.9 | – | –
CCOc1ccc2nc(N/C(=C\C(=O)c3ccc(F)cc3)SC)sc2c1 | 24.2 | 49.4 | 23.5 | 18.4 | – | –
CS/C(=C/C(=O)c1ccc(C)cc1)Nc1nc2ccccc2s1 | 22.5 | 30 | 26.9 | 20.6 | – | –
C[C@H]1O[C@H](O[C@H]2[C@H](O)[C@@H](O)[C@@H](O[C@H]3[C@H](O)[C@@H](O)C(O)O[C@@H]3CO)O[C@@H]2CO)[C@H](O)[C@@H](O)[C@@H]1N[C@H]1C=C(CO)[C@@H](O)[C@H](O)[C@H]1O (some centres not stated) [ACARBOSE] | > 100 | – | > 100 | – | – | Not Active

More lines, in order of falling IC50 [3], values ahead:

IC50 ([1]; read-out: IC50) [µM] | IC50 ([2]; read-out: IC50) [µM] | IC50 [3] [µM] | IC50 [4] [µM] | IC50 [1] | IC50 [2] | SMILES
21.4 | 29.3 | 23.2 | 18.6 | – | – | CCOc1ccc2nc(N/C(=C\C(=O)c3ccc(OC)cc3)SC)sc2c1
15.4 | 45.3 | 21.7 | 17.8 | – | – | CS/C(=C/C(=O)c1ccc(Br)cc1)Nc1nc2ccccc2s1
15.7 | 31.9 | 20.9 | 15.9 | – | – | CCOc1ccc2nc(N/C(=C\C(=O)c3ccc(Br)cc3)SC)sc2c1
24.2 | 23.5 | 19.9 | 18.9 | – | – | CCOc1ccc2nc(N/C(=C\C(=O)c3ccc(C)cc3)SC)sc2c1
– | – | 18 | 16.3 | Not Active | Not Active | CCOc1ccc2nc(N/C(=C\C(=O)c3ccccc3)SC)sc2c1
